Experimental data from ChEMBL document CHEMBL4002570, “Synthesis and cytostatic properties of polyfunctionalized furanoallocolchicinoids” (Eur J Med Chem, 2017).
Active and inactive are the calls of the source.

Experiments:
BXPC-3 = assay: Cytotoxicity against 2D culture of human BxPC3 cells measured after 72 hrs by MTT assay; type: functional, cell-based; conditions: BXPC-3, 72 h
Procedure, shortened: (§1)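 Cells (tumor lines and HaCaT in DMEM with 10% FCS; bone-marrow MSC at passages 2-6) seeded at 3x10⁵ cells/mL 24 h before and allowed to adhere. Compounds dissolved in DMSO (20 mM stock), diluted 20 µM to 0.1 nM, exposed 72 h. MTT added for the last 6 h, formazan dissolved in DMSO, OD read at 540 nm. IC50 taken from titration curves.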

PANC-1 [1] = assay: Cytotoxicity against 2D culture of human PANC1 cells measured after 72 hrs by MTT assay; type: functional, cell-based; conditions: PANC-1, 72 h; procedure, shortened: as §1
COLO357 [2] = assay: Cytotoxicity against 2D culture of human Colo-357 cells measured after 72 hrs by MTT assay; type: functional, cell-based; conditions: COLO357, 72 h; procedure, shortened: as §1
MIA PaCa-2 [3] = assay: Cytotoxicity against 2D culture of human MIAPaCa2 cells measured after 72 hrs by MTT assay; type: functional, cell-based; conditions: MIA PaCa-2, 72 h; procedure, shortened: as §1
A549 = assay: Cytotoxicity against 2D culture of human A549 cells measured after 72 hrs by MTT assay; type: functional, cell-based; conditions: A549, 72 h; procedure, shortened: as §1
[4] = Cytotoxicity against 2D culture of human MSC measured after 72 hrs by MTT assay; type: cell-based; procedure, shortened: as §1
EA.hy 926 [5] = assay: Cytotoxicity against 2D culture of human EAhy926 cells measured after 72 hrs by MTT assay; type: cell-based; conditions: EA.hy 926, 72 h; procedure, shortened: as §1
HaCaT = assay: Cytotoxicity against 2D culture of human HaCaT cells measured after 72 hrs by MTT assay; type: cell-based; procedure, shortened: as §1
EA.hy 926 [6] = assay: Cytotoxicity against 3D culture of human EAhy926 cells up to 10000 nM measured after 72 hrs by MTT assay; type: cell-based; conditions: ea.hy 926, 72 h
Procedure, shortened: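 Spheroids formed on polyHEMA-coated plates before drug addition, then handled like 2D MTT: dilutions from 20 µM to 0.1 nM, 72 h exposure, MTT for the final 6 h, DMSO solubilization, OD at 540 nm. Inhibition index = 1 − OD(exp)/OD(control); IC50 read at the 50% cutoff.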

COLO357 [7] = assay: Induction of apoptosis in 2D culture of human Colo-357 cells assessed as accumulation at G2/M phase at 1 uM measured after 72 hrs by propidium iodide staining based flow cytometry; type: functional, cell-based
Procedure, shortened: (§2)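 Cultures (2D or polyHEMA spheroids) exposed to 1 µM for 72 h. Cells trypsinized, washed in ice-cold PBS, fixed in 70% ethanol for 2 h at −20 °C, stained with propidium iodide 50 µg/ml plus […] 10 µg/ml. Flow cytometry with 2000 events. Phase distribution gated on dot plots; apoptotic cells excluded in 3D histograms.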

MIA PaCa-2 [8] = assay: Induction of apoptosis in 2D culture of human MIAPaCa2 cells assessed as accumulation at G2/M phase at 1 uM measured after 72 hrs by propidium iodide staining based flow cytometry; type: functional, cell-based
COLO357 [9] = assay: Induction of apoptosis in 3D culture of human Colo-357 cells assessed as accumulation at G2/M phase at 1 uM measured after 72 hrs by propidium iodide staining based flow cytometry; type: functional, cell-based; procedure, shortened: as §2
MIA PaCa-2 [10] = assay: Induction of apoptosis in 3D culture of human MIAPaCa2 cells assessed as accumulation at G2/M phase at 1 uM measured after 72 hrs by propidium iodide staining based flow cytometry; type: functional, cell-based; procedure, shortened: as §2
COLO357 [11] = assay: Disruption of mitotic spindle in human Colo-357 cells at 1 uM measured after 72 hrs by Hoechst 33342 staining based confocal microscopic analysis; type: functional, cell-based
COLO357 [12] = assay: Induction of beta-tubulin expression in human Colo-357 cells at 1 uM measured after 24 hrs by Hoechst 33342 staining based confocal microscopic analysis; type: functional, cell-based
Procedure, shortened: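 Colo-357 in 2D exposed to 1 µM for 24 h, fixed, then stained with anti-β-tubulin antibody (red) and Hoechst 33342. Confocal imaging; mean fluorescence intensity from red pixel counts over several fields; significance taken at p<0.05.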

COLO357 [13] = assay: Induction of total tubulin expression in 3D culture of human Colo-357 cells measured after 48 hrs by propidium iodide staining based flow cytometry; type: functional, cell-based
Procedure, shortened: (§3)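 Spheroids on polyHEMA exposed to 1 µM for 48 h, trypsinized, permeabilized, stained with anti-tubulin antibody and phalloidin-AlexaFluor488 for F-actin, and analyzed by flow cytometry.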

COLO357 [14] = assay: Induction of beta-tubulin expression in human Colo-357 cells assessed as mean fluorescence intensity at 1 uM measured after 24 hrs by Hoechst 33342 staining based confocal microscopic analysis (reference value: 52 +/- 12); type: functional
COLO357 [15] = assay: Induction of F-actin expression in 3D culture of human Colo-357 cells at 1 uM measured after 48 hrs by propidium staining based flow cytometry; type: functional, cell-based; procedure, shortened: as §3
MIA PaCa-2 [16] = assay: Induction of F-actin expression in 3d culture of human MIAPaCa2 cells at 1 uM measured after 48 hrs by propidium staining based flow cytometry; type: functional, cell-based; procedure, shortened: as §3
COLO357 [17] = assay: Induction of mitochondrial membrane hyperpolarization in 3D culture of human Colo-357 cells at 1 uM measured after 48 hrs by DiOC6 dye based flow cytometry; type: functional, cell-based
Procedure, shortened: (§4)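 Spheroids on polyHEMA exposed to 1 µM for 48 h, trypsinized. Live cells stained for 1 h with DiOC₆ (mitochondrial potential), LysoTrackerRed (lysosomal potential) or propidium iodide (membrane permeability), then analyzed by flow cytometry.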

MIA PaCa-2 [18] = assay: Induction of mitochondrial membrane hyperpolarization in 3D culture of human MIAPaCa2 cells at 1 uM measured after 48 hrs by DiOC6 dye based flow cytometry; type: functional, cell-based; procedure, shortened: as §4
COLO357 [19] = assay: Induction of lysosomal membrane hyperpolarization in 3D culture of human Colo-357 cells at 1 uM measured after 48 hrs by LysoTrackRed dye based flow cytometry; type: functional, cell-based; procedure, shortened: as §4
MIA PaCa-2 [20] = assay: Induction of lysosomal membrane hyperpolarization in 3D culture of human MIAPaCa2 cells at 1 uM measured after 48 hrs by LysoTrackRed dye based flow cytometry; type: functional, cell-based; procedure, shortened: as §4
COLO357 [21] = assay: Induction of cell membrane permeability in 3D culture of human Colo-357 cells at 1 uM measured after 48 hrs by propidium iodide staining based flow cytometry; type: functional; procedure, shortened: as §4
MIA PaCa-2 [22] = assay: Induction of cell membrane permeability in 3D culture of human MIAPaCa2 cells at 1 uM measured after 48 hrs by propidium iodide staining based flow cytometry; type: functional; procedure, shortened: as §4
PANC-1 [23] = assay: Disruption of preformed spheroids in human PANC1 cells at 1 uM measured after 48 hrs by propidium staining based flow cytometry; type: functional, cell-based
MIA PaCa-2 [24] = assay: Disruption of preformed spheroids in human MIAPaCa2 cells at 1 uM measured after 48 hrs by propidium staining based flow cytometry; type: functional, cell-based
COLO357 [25] = assay: Disruption of preformed spheroids in human Colo-357 cells at 1 uM measured after 48 hrs by propidium staining based flow cytometry; type: functional, cell-based

COc1cc2c(c(OC)c1OC)-c1cc3cc(CCO)oc3cc1C(O)CC2 (centres undefined)
IC50 (BXPC-3): 400 nM
IC50 (PANC-1 [1]): 400 nM
IC50 (COLO357 [2]): > 400 nM
IC50 (MIA PaCa-2 [3]): > 400 nM
IC50 (A549): 400 nM

COc1cc2c(c(OC)c1OC)-c1cc3cc(CCO)oc3cc1C(=O)CC2
IC50 (BXPC-3): 400 nM
IC50 (PANC-1 [1]): 400 nM
IC50 (COLO357 [2]): > 400 nM
IC50 (MIA PaCa-2 [3]): > 400 nM
IC50 (A549): 400 nM

COc1cc2c(c(OC)c1OC)-c1cc3cc(C(C)O)oc3cc1C(O)CC2 (centres undefined)
IC50 (BXPC-3): 30 nM
IC50 (PANC-1 [1]): 30 nM
IC50 (COLO357 [2]): 64 nM
IC50 (MIA PaCa-2 [3]): 64 nM
IC50 (A549): 80 nM

COc1cc2c(c(OC)c1OC)-c1cc3cc(CO)oc3cc1C(O)CC2 (centres undefined)
IC50 (BXPC-3): 16 nM
IC50 (PANC-1 [1]): 16 nM
IC50 (COLO357 [2]): 16 nM
IC50 (MIA PaCa-2 [3]): 16 nM
IC50 (A549): 16 nM
IC50 [4]: > 800 nM
IC50 (EA.hy 926 [5]): > 800 nM
IC50 (HaCaT): 16 nM
Activity (EA.hy 926 [6]): Non-Toxic
Activity (COLO357 [7]): Active
Activity (MIA PaCa-2 [8]): Active
Activity (COLO357 [9]): Active
Activity (MIA PaCa-2 [10]): Active
Activity (COLO357 [11]): Active
Activity (COLO357 [12]): Active
Activity (COLO357 [13]): Active
Flu intensity (COLO357 [14]): 110
Activity (COLO357 [15]): Active
Activity (MIA PaCa-2 [16]): Active
Activity (COLO357 [17]): Active
Activity (MIA PaCa-2 [18]): Active
Activity (COLO357 [19]): Active
Activity (MIA PaCa-2 [20]): Active
Activity (COLO357 [21]): Active
Activity (MIA PaCa-2 [22]): Active
Activity (PANC-1 [23]): Active
Activity (MIA PaCa-2 [24]): Active
Activity (COLO357 [25]): Active

COc1cc2c(c(OC)c1OC)-c1cc3cc(C(C)O)oc3cc1C(=O)CC2 (centres undefined)
IC50 (BXPC-3): 80 nM
IC50 (PANC-1 [1]): 70 nM
IC50 (COLO357 [2]): 100 nM
IC50 (MIA PaCa-2 [3]): > 100 nM
IC50 (A549): 40 nM

COc1cc2c(c(OC)c1OC)-c1ccc(OC)c(=O)cc1[C@@H](NC(C)=O)CC2 [COLCHICINE]
IC50 (BXPC-3): 80 nM
IC50 (PANC-1 [1]): 80 nM
IC50 (COLO357 [2]): 160 nM
IC50 (MIA PaCa-2 [3]): 160 nM
IC50 (A549): 400 nM
IC50 [4]: > 800 nM
IC50 (EA.hy 926 [5]): > 800 nM
IC50 (HaCaT): 80 nM
Activity (EA.hy 926 [6]): Non-Toxic
Activity (COLO357 [7]): Active
Activity (MIA PaCa-2 [8]): Active
Activity (COLO357 [9]): Active
Activity (MIA PaCa-2 [10]): Active
Activity (COLO357 [11]): Active
Activity (COLO357 [12]): Active
Activity (COLO357 [13]): Active
Flu intensity (COLO357 [14]): 74
Activity (COLO357 [15]): inactive
Activity (MIA PaCa-2 [16]): Active
Activity (COLO357 [17]): Active
Activity (MIA PaCa-2 [18]): Active
Activity (COLO357 [19]): Active
Activity (MIA PaCa-2 [20]): Active
Activity (COLO357 [21]): Active
Activity (MIA PaCa-2 [22]): Active
Activity (PANC-1 [23]): Active
Activity (MIA PaCa-2 [24]): Active
Activity (COLO357 [25]): Active

COc1cc2c(c(OC)c1OC)-c1cc3cc(CO)oc3cc1C(=O)CC2
IC50 (BXPC-3): 16 nM
IC50 (PANC-1 [1]): 16 nM
IC50 (COLO357 [2]): 16 nM
IC50 (MIA PaCa-2 [3]): 64 nM
IC50 (A549): 16 nM
IC50 [4]: > 800 nM
IC50 (EA.hy 926 [5]): > 800 nM
IC50 (HaCaT): 16 nM
Activity (EA.hy 926 [6]): Non-Toxic
Activity (COLO357 [7]): Active
Activity (MIA PaCa-2 [8]): Active
Activity (COLO357 [9]): Active
Activity (MIA PaCa-2 [10]): Active
Activity (COLO357 [11]): Active
Activity (COLO357 [12]): Active
Activity (COLO357 [13]): Active
Flu intensity (COLO357 [14]): 73
Activity (COLO357 [15]): inactive
Activity (MIA PaCa-2 [16]): Active
Activity (COLO357 [17]): Active
Activity (MIA PaCa-2 [18]): Active
Activity (COLO357 [19]): Active
Activity (MIA PaCa-2 [20]): Active
Activity (COLO357 [21]): Active
Activity (MIA PaCa-2 [22]): Active
Activity (PANC-1 [23]): Active
Activity (MIA PaCa-2 [24]): Active
Activity (COLO357 [25]): Active

COc1cc2c(c(OC)c1OC)-c1cc3cc(COC(C)=O)oc3cc1C(=O)CC2
IC50 (BXPC-3): 16 nM
IC50 (PANC-1 [1]): 16 nM
IC50 (COLO357 [2]): 16 nM
IC50 (MIA PaCa-2 [3]): 16 nM
IC50 (A549): 80 nM
